# Bioassay records (PubChem)
# S1P4 ag = activates the human S1P4 receptor. activation, % at 4.98 µM. 220,000 tested, 0.35% active. S1P4-expressing cell line, agonist reporter assay. O95977; in the data active = activation above about 11%;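 note: 0% = DMSO vehicle and 100% = reference agonist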
# MDM2 E3 inh = blocks human Mdm2 ubiquitin ligase activity | AID 1230 | signal enhancement, % at 5 µM | cell-based MDM2 ubiquitination luciferase reporter, 2 h; 0 = plate control, 100 = twice control, blank-subtracted | 210,000 tested, 0.11% active | Q00987;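 active = signal enhancement of 30% or more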;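 note: luminescence tracks abundance of the self-degrading MDM2-luciferase fusion protein; higher signal means inhibition of MDM2 E3 ligase activity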
# Target sequence (Q00987 whole entry, looked up, the tested form may be a part): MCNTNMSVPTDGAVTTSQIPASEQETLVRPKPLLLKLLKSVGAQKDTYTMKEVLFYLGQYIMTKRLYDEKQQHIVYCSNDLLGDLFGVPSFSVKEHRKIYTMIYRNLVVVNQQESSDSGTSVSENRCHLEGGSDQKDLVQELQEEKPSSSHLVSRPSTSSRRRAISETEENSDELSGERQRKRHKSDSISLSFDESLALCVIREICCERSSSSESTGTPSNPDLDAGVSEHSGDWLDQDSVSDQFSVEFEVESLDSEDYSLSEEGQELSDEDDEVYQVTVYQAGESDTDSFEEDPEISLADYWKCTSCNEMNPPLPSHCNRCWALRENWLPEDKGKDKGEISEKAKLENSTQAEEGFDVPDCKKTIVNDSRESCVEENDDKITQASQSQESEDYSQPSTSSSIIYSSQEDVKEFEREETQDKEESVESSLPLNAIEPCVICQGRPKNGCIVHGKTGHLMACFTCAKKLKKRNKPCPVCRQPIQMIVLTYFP
#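 Timing – 2 h compound exposure at 37 °C · Assay system – mammalian cells stably expressing self-ubiquitinating, self-degrading MDM2 E3–luciferase fusion · Amount – 2000 cells seeded into each well · Measure – % luminescence enhancement versus blank-corrected plate control mean · Measured by – SteadyLite luminescence, 15 min reagent step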
# S1P4 antagonist = antagonists of human S1P4 receptor; O95977; S1P4-expressing cells, antagonist mode, reporter read-out; inhibition, % at 4.98 µM; 220,000 tested, 0.26% active; in the data active = inhibition above about 29%;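 note: 0% = wells stimulated with agonist and 100% = vehicle wells without agonist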
# S1P3 antagonist = antagonists of human S1P3 receptor; Q99500; CHO S1P3 NFAT-BLA reporter, FRET fluorescence, antagonist mode; inhibition, % at 4.98 µM; 170,000 tested, 0.27% active; AID 485;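 active = inhibition above the plate cutoff, the mean inhibition of test wells on that plate plus 3 SD, cut at about 28% in these data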;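 note: cells challenged with S1P at its EC80 of 0.8 µM; blue over green emission ratio from cleaved BLA substrate after 4 h stimulation; 0% = S1P-stimulated wells and 100% = unstimulated DMSO-only wells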
# L major viab = reduces viability of Leishmania major promastigotes; AID 1063; inhibition, % at 10 µM; resazurin fluorescence viability; 200,000 tested, 9% active; in the data active = inhibition above about 50%;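 note: promastigotes grown with compound for 44 hours at 28 °C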
# * hit, by the source's call; · = no result shown. The full list was thinned out, with hits kept by preference.
SMILES,S1P4 ag,MDM2 E3 inh,S1P4 antagonist,S1P3 antagonist,L major viab
CSc1cnc2c(N)nc(N(C)C)nc2n1,1,-2,-19,-19,58*
O=C(NCc1ccccc1)c1cccc(NS(=O)(=O)c2cccc3cccnc23)c1,-1,-9,-22,5,54*
OCCN1CCN(c2ncnc3ccc(Br)cc23)CC1,1,-16,-38,102*,1
Cn1c(C(=O)NCCN2CCOCC2)cc2sccc21,-2,-16,0,-34,6
Cc1c(N=Cc2ccc(Br)s2)cccc1[N+](=O)[O-],-1,3,4,·,-3
Oc1[nH]c2ccccc2c1N=Nc1ccc(C(F)(F)F)cn1,0,3,0,·,55*
CCc1ccc2[nH]c(=O)c(CN(Cc3ccc4c(c3)OCO4)Cc3nnnn3C3CCCC3)cc2c1,-2,-3,-2,4,97*
COc1cc(NC2=Nc3cccc4cccc2c34)cc(OC)c1OC,-1,-2,-17,3,56*
O=C(/C=C/c1ccc(Br)cc1)c1ccc(NC2=NCCCS2)cc1,-2,-7,24,8,100*
CN1CCN(S(=O)(=O)c2ccc(N3CCc4ccccc4C3)nc2)CC1,0,-17,16,-8,94*
CCN1C(=O)c2ccccc2Sc2ccc(C(=O)NCCN3CCOCC3)cc21,-1,·,4,-8,-7
CNC(=S)N(Cc1ccc(OC)cc1)Cc1cc2ccc(C)cc2[nH]c1=O,0,-3,-15,-19,6
CC1(C)CC2CC(C)(CN2S(=O)(=O)c2ccc(C(=O)Nc3ccc(S(=O)(=O)N4CCOCC4)cc3)cc2)C1 (stereo not given),2,-20,-30,-12,99*
O=C(c1cc2ncccn2n1)N1CCc2c([nH]c3ccccc23)C1c1ccccc1F (stereo not given),0,11,1,-9,56*
Cc1ccc(C(=O)OCC(=O)c2c[nH]c3ccccc23)cc1,0,3,-18,-1,2
O=C(O)CCCCNCc1ccccc1,-5,0,-6,·,-6
CCOC(=O)C1=C(CSc2nc3ccccc3s2)NC(=O)NC1c1cc(C)ccc1C (stereo not given),2,-20,-13,·,60*
O=C(CCCc1nc2ccccc2s1)NC(c1ccccc1)c1ccccc1,1,-10,-10,-16,-1
CC1CCc2c(nc3ncnn3c2N2CCN(c3ccccc3)CC2)C1 (stereo not given),-3,-9,-5,-14,52*
Cc1ccc2oc(-c3ccc(NC(=O)CC(C)C)cc3)nc2c1,0,-8,14,54*,-4
O=C(NCc1ccc(F)cc1)C(=O)NCC1OCCN1S(=O)(=O)c1cccs1 (stereo not given),0,·,-5,-12,-3
O=C1c2cc(N3CCCC3)c([N+](=O)[O-])cc2C(=O)N1c1ccccc1,1,2,-14,-8,60*
C#CCNC(=O)C1=C[C@H](C2CCCCC2)C[C@H](OCc2ccc(CO)cc2)O1,0,·,12,-5,10
CCN(C(=O)COC(=O)CNS(=O)(=O)c1ccccc1)c1ccccc1,-1,-10,-2,-23,-5
Cc1cc(N2C(=O)NC(=O)CC2C)c(C)cc1C(C)C (stereo not given),2,3,-2,-6,14
SMILES,S1P4 ag,MDM2 E3 inh,S1P4 antagonist,S1P3 antagonist,L major viab
O=C(NC1CCCCC1)C(c1ccc(F)cc1)N(Cc1ccco1)C(=O)Cn1nnc2ccccc21 (stereo not given),-1,-11,1,14,44
COC(=O)c1ccc(CSc2nc3ccccc3c(=O)n2CC(C)C)o1,-1,-1,-8,·,22
COc1cc(CC(C#N)(CO)c2nc3ccccc3[nH]2)ccc1OC(F)F (stereo not given),1,5,-18,0,82*
COc1ccc(C2=NOC(CNC(=S)N3CCOCC3)C2)cc1 (stereo not given),0,3,-15,-14,·
C=CCNc1oc(COc2ccc(C)cc2)nc1C#N,-2,-12,6,-16,4
CCOC(=O)c1cccc(Nc2ncnc3ccc(C)cc23)c1,1,-20,-2,·,56*
c1cc(CNC2C3CC4CC(C3)CC2C4)ccn1 (stereo not given),1,12,-7,1,83*
CC(=O)NCCCc1nc2ccccc2n1Cc1cc(C)ccc1C,1,3,-2,12,-4
N#Cc1c(Nc2cccc(F)c2)sc2c(O)cc(=O)[nH]c12,0,-12,-19,20,2
Nc1nnc(/C=C/c2ccccc2Cl)s1,0,-19,2,0,·
